From ChEMBL document CHEMBL3751740, “New MKLP-2 inhibitors in the paprotrain series: Design, synthesis and biological evaluations” (Bioorg Med Chem, 2016)

How the values were obtained:
[1] = Growth inhibition of human MIAPaCa2 cells incubated for 4 days by WST-1 assay; assay type: functional; conditions: MIA PaCa-2, 96 h
In short: (§1)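 Cells were kept at 37 °C under 5% CO2 and plated on day 0 at 500–5000 cells/well. On day 1 they received ten concentrations from 0.0025 to 50 µM (final), in triplicate. On day 4 WST-1 was added, followed by 30 min–4 h incubation and absorbance at 450 nm. GI50 is the concentration killing 50% of cells.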

HepG2 = experiment: Growth inhibition of human HepG2 cells incubated for 4 days by WST-1 assay; assay type: functional; conditions: HepG2, 96 h; in short: as §1
A549 = experiment: Growth inhibition of human A549 cells incubated for 4 days by WST-1 assay; assay type: functional; conditions: A549, 96 h; in short: as §1
[2] = target: T1, Kinesin-like protein KIFC3 (Homo sapiens) (UniProt Q9BVG8); experiment: Inhibition of porcine brain microtubule-stimulated human recombinant GST-tagged KIFC3 ATPase activity at 1 mM by microplate reader in presence of Mg2+ ATP relative to control
T1 sequence (whole entry): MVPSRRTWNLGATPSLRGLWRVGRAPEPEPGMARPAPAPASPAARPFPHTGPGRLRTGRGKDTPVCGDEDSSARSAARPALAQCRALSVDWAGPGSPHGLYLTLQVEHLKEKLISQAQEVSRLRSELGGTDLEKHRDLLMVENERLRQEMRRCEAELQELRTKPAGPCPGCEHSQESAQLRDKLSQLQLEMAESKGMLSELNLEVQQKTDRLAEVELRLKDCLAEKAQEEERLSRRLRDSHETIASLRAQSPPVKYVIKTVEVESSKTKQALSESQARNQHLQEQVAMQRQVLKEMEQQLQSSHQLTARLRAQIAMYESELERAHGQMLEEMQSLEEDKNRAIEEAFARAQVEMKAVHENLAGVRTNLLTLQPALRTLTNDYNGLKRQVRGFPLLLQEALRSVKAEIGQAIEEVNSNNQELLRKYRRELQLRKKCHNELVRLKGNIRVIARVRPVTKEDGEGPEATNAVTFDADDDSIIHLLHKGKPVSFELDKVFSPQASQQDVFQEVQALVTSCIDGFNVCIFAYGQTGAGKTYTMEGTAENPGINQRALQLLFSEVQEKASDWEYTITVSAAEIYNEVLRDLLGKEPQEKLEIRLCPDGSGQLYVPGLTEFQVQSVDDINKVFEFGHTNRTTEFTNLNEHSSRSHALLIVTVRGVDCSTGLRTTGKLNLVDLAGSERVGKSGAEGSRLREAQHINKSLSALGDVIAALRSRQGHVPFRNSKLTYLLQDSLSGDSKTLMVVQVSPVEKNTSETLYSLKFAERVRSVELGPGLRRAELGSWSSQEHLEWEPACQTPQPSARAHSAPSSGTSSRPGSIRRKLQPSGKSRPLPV
In short: (§2)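 Motor domain at 15 µM final, in 7.5 mM PIPES-NaOH pH 7.0 with […], 10 µM Taxol, ELIPA 1 and 2 reagents and 1.25 mg/mL microtubules. AMP-PNP, a slowly hydrolysable ATP analog and general ATPase inhibitor, tested at 1 mM. Reaction started with 1 mM Mg2+ATP at 22 °C and read kinetically at 360 nm. Run in triplicate.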

[3] = target: T2, Kinesin-like protein KIF11 (Homo sapiens) (UniProt P52732); experiment: Inhibition of porcine brain microtubule-stimulated human recombinant GST-tagged Eg5 ATPase activity at 1 mM by microplate reader in presence of Mg2+ ATP relative to control; in short: as §2
T2 sequence (whole entry): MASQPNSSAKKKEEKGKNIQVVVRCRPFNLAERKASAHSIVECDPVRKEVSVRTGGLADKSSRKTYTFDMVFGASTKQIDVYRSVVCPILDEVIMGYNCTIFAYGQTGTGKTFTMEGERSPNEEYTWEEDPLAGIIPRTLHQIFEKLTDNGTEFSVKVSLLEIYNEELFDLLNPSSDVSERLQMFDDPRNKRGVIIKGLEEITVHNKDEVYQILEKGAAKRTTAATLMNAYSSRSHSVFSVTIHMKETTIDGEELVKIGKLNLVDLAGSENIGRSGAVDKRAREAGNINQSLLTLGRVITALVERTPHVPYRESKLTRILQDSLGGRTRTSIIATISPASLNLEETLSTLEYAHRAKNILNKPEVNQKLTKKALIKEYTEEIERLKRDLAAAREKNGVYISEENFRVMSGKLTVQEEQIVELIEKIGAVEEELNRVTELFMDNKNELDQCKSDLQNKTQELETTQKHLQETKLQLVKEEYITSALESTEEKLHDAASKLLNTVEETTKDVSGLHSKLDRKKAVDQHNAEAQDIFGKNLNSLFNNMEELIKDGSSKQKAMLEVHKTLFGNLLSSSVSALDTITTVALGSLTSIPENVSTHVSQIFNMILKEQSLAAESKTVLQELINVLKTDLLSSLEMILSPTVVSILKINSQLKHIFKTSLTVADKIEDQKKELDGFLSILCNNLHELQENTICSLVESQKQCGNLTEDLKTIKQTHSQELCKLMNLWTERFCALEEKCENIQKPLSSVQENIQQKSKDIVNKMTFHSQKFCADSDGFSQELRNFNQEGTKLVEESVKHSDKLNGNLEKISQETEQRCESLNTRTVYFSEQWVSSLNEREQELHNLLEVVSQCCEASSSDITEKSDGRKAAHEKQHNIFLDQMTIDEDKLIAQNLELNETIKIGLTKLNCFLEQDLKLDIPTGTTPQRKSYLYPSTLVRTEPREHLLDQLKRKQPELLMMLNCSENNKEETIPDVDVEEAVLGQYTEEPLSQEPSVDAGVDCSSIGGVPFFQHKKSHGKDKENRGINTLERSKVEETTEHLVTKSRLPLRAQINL

[4] = target: Centromere-associated protein E (Homo sapiens) (UniProt Q02224); experiment: Inhibition of porcine brain microtubule-stimulated human recombinant GST-tagged CENP-E ATPase activity at 1 mM by microplate reader in presence of Mg2+ ATP relative to control; in short: as §2
Chain of Centromere-associated protein E (Homo sapiens) (Q02224 whole entry): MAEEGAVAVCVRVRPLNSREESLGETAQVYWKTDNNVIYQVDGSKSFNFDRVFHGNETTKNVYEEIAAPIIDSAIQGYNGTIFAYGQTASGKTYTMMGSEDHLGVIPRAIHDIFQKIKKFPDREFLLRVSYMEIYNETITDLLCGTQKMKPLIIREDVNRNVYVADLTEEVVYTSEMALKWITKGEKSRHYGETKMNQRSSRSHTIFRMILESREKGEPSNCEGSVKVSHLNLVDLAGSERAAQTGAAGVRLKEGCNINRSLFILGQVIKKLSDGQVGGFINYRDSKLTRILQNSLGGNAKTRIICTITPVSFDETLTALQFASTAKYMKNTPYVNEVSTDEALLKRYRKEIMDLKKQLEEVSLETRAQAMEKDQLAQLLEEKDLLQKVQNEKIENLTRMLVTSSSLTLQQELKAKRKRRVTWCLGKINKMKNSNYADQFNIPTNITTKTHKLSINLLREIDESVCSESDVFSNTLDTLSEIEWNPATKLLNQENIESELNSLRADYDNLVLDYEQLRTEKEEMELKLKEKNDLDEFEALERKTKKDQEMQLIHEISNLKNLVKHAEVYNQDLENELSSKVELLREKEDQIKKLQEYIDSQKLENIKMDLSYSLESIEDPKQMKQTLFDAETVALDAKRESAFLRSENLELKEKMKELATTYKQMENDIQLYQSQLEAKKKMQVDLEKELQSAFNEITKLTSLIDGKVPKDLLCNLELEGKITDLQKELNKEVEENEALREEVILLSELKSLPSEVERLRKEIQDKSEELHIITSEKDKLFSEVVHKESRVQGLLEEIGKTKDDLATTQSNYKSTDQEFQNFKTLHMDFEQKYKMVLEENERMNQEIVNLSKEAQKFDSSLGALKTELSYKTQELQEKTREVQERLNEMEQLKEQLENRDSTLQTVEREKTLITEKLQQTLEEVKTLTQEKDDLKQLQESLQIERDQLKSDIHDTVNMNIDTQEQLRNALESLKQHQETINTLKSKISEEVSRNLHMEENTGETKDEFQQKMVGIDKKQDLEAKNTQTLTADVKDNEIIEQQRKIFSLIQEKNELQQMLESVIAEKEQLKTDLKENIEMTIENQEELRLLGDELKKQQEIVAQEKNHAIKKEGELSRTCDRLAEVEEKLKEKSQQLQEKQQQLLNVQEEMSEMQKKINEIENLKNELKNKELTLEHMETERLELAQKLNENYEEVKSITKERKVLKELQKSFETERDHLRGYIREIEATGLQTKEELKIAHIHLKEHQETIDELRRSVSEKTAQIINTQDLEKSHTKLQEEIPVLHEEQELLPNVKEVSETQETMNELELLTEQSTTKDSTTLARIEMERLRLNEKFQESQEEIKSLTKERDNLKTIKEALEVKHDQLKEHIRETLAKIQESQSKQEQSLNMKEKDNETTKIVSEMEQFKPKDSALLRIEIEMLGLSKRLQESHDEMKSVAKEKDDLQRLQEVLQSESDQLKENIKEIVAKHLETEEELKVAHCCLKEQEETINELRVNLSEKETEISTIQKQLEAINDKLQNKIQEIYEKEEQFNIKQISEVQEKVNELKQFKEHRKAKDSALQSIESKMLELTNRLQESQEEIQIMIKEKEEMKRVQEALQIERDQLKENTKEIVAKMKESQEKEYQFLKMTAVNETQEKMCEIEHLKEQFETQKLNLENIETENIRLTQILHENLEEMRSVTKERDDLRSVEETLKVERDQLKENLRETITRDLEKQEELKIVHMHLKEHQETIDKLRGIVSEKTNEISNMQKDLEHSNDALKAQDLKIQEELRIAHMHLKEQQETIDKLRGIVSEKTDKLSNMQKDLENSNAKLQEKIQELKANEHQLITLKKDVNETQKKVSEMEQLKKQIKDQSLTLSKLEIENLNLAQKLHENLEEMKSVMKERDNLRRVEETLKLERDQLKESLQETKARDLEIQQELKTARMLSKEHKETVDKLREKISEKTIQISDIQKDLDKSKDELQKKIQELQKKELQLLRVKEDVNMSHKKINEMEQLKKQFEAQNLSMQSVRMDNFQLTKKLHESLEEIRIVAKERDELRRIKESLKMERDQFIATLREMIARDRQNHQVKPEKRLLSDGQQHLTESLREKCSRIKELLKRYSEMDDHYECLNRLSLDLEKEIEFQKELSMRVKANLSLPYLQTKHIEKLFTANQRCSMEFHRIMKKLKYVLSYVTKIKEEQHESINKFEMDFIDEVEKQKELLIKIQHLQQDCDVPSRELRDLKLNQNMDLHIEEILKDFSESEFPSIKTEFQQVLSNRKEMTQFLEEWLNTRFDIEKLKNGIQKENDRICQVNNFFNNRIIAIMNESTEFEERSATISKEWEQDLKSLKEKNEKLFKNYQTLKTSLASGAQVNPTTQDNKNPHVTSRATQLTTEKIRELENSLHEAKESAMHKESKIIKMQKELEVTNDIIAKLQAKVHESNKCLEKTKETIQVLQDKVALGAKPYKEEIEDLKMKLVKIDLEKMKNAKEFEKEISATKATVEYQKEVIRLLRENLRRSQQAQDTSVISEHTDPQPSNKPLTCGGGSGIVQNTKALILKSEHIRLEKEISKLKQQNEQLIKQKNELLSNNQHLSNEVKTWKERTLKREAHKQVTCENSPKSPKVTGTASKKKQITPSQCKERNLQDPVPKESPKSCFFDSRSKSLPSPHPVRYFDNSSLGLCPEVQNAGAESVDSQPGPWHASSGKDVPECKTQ

Row | Structure (SMILES) | GI50 [1] | GI50 (HepG2) | GI50 (A549) | inhibition [2] | inhibition [3] | inhibition [4]
1 | COc1ccc2[nH]cc(/C(C#N)=C/c3cccnc3)c2c1 | 5.5 µM | > 50 µM | 9.4 µM | – | – | –
2 | Nc1ncnc2c1ncn2[C@@H]1O[C@H](COP(=O)(O)OP(=O)(O)NP(=O)(O)O)[C@@H](O)[C@H]1O | – | – | – | > 30% | > 30% | > 30%
